Assay results taken from ChEMBL document CHEMBL3593175, “Bicyclic [3.3.0]-Octahydrocyclopenta[c]pyrrolo Antagonists of Retinol Binding Protein 4: Potential Treatment of Atrophic Age-Related Macular Degeneration and Stargardt Disease” (J Med Chem, 2015).

Key:
[1] = Metabolic stability in human liver microsomes assessed as compound remaining at 10 uM after 30 mins; type: ADME; conditions: read-out: Stability
[2] = Metabolic stability in rat liver microsomes assessed as compound remaining at 10 uM after 30 mins; type: ADME; conditions: read-out: Stability
[3] = test system: Liver microsome; assay: Intrinsic clearance in human liver microsomes; type: ADME
[4] = test system: Liver microsome; assay: Intrinsic clearance in rat liver microsomes; type: ADME
[5] = test system: Liver; assay: Intrinsic clearance in mouse liver microsomes; type: ADME
[6] = Intrinsic clearance in cynomolgus monkey liver microsomes; type: ADME, Macaca fascicularis
[7] = biological target: Cytochrome P450 2C9 (Homo sapiens, UniProt P11712); assay: Inhibition of CYP2C9 (unknown origin)
[8] = biological target: Cytochrome P450 2C19 (Homo sapiens, UniProt P33261); assay: Inhibition of CYP2C19 (unknown origin); type: ADME
[9] = biological target: Cytochrome P450 2D6 (Homo sapiens, UniProt P10635); assay: Inhibition of CYP2D6 (unknown origin); type: ADME
[10] = biological target: Cytochrome P450 3A4 (Homo sapiens, UniProt P08684); assay: Inhibition of CYP3A4 (unknown origin); type: ADME
[11] = biological target: Voltage-gated inwardly rectifying potassium channel KCNH2 (Homo sapiens, UniProt Q12809); assay: Inhibition of human ERG expressed in HEK293 cells by patch clamp assay; type: cell-based
[12] = test system: Plasma; assay: Protein binding in rat plasma; type: ADME, cell-free
[13] = test system: MDCK; assay: Apparent permeability across apical to basolateral side in MDCK cells expressing MDR1; type: ADME, cell-based, Canis lupus familiaris; conditions: dog
[14] = test system: MDCK; assay: Apparent permeability across basolateral to apical side in MDCK cells expressing MDR1; type: ADME, cell-based, Canis lupus familiaris; conditions: dog
[15] = biological target: T1, Nuclear receptor subfamily 1 group I member 2 (Homo sapiens, UniProt O75469); assay: Activation of human PXR; type: ADME
T1 sequence (O75469 whole entry): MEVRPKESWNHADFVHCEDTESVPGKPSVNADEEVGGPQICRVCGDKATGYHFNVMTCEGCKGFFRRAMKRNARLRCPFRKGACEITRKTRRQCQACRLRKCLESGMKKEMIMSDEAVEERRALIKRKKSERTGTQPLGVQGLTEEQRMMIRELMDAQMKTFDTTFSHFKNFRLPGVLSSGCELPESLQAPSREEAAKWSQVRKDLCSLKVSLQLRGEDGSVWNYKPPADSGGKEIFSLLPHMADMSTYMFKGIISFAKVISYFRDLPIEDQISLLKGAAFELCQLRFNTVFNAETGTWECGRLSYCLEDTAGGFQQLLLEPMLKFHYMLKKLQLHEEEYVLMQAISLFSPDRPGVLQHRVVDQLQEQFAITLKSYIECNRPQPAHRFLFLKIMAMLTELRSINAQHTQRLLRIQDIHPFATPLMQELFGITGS

[16] = Kinetic solubility in phosphate buffered saline at pH 7.4; type: physicochemical; conditions: buffer
[17] = test system: Plasma; assay: Initial plasma concentration in Sprague-Dawley rat at 2 mg/kg, iv by HPLC/MS/MS method; type: ADME, organism-based; conditions: in vivo
Outline: (§1)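 Male Sprague Dawley rats, 3 per group, single dose: 2.0 mg/kg IV tail vein (0.4 mg/mL, 5 mL/kg; 3% DMA/45% PEG300/12% ethanol/40% sterile water) or 5.0 mg/kg oral gavage (0.5 mg/mL, 10 mL/kg; 2% Tween 80 in 0.9% saline). Plasma sampled pre-dose to 48 h, assayed by HPLC/MS/MS. Non-compartmental analysis; AUC by log/linear (IV) or linear up/log down trapezoidal (PO).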

[18] = test system: Rattus norvegicus; assay: Plasma clearance in Sprague-Dawley rat at 2 mg/kg, iv by HPLC/MS/MS method; type: ADME, organism-based; conditions: in vivo; outline: as §1
[19] = test system: Rattus norvegicus; assay: Apparent terminal half life in Sprague-Dawley rat at 2 mg/kg, iv by HPLC/MS/MS method; type: ADME, organism-based; conditions: in vivo; outline: as §1
[20] = test system: Rattus norvegicus; assay: Volume of distribution at steady state in Sprague-Dawley rat at 2 mg/kg, iv by HPLC/MS/MS method; type: ADME, organism-based; conditions: in vivo; outline: as §1
[21] = test system: Rattus norvegicus; assay: AUClast in Sprague-Dawley rat at 2 mg/kg, iv by HPLC/MS/MS method; type: ADME, organism-based; parameters: dose 2 mg/kg, time 0 - last, route intravenous; conditions: in vivo; outline: as §1
[22] = test system: Rattus norvegicus; assay: AUC (0 to infinity) in Sprague-Dawley rat at 2 mg/kg, iv by HPLC/MS/MS method; type: ADME, organism-based; parameters: dose 2 mg/kg, route intravenous, time infinity; conditions: in vivo; outline: as §1
[23] = test system: Rattus norvegicus; assay: Cmax in Sprague-Dawley rat at 5 mg/kg, po by HPLC/MS/MS method; type: ADME, organism-based; parameters: dose 5 mg/kg, route oral; conditions: in vivo; outline: as §1
[24] = test system: Rattus norvegicus; assay: Tmax in Sprague-Dawley rat at 5 mg/kg, po by HPLC/MS/MS method; type: ADME, organism-based; conditions: in vivo; outline: as §1
[25] = test system: Rattus norvegicus; assay: Apparent terminal half life in Sprague-Dawley rat at 5 mg/kg, po by HPLC/MS/MS method; type: ADME, organism-based; conditions: in vivo; outline: as §1
[26] = test system: Rattus norvegicus; assay: AUClast in Sprague-Dawley rat at 5 mg/kg, po by HPLC/MS/MS method; type: ADME, organism-based; parameters: dose 5 mg/kg, time 0 - last, route oral; conditions: in vivo; outline: as §1
[27] = test system: Rattus norvegicus; assay: AUC (0 to infinity) in Sprague-Dawley rat at 5 mg/kg, po by HPLC/MS/MS method; type: ADME, organism-based; parameters: dose 5 mg/kg, time infinity, route oral; conditions: in vivo; outline: as §1
[28] = test system: Rattus norvegicus; assay: Oral bioavailability in Sprague-Dawley rat at 5 mg/kg by HPLC/MS/MS method; type: ADME, organism-based; conditions: in vivo; outline: as §1
[29] = Plasma concentration in Sprague-Dawley rat at 5 mg/kg, po measured at 48 hrs post dose on day 1 by HPLC/MS/MS method; type: ADME, organism-based
Outline: (§2)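 Male Sprague Dawley rats (n=3) were given one 5 mg/kg oral gavage dose (1.0 mg/mL) on Day 1 in 2% Tween 80 in 0.9% saline. Plasma was sampled pre-dose and at 0.25–48 h and measured by HPLC/MS/MS. Non-compartmental analysis: Cmax and Tmax taken directly from the data; half-life from terminal regression over at least three non-zero points after Tmax.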

[30] = Plasma concentration in Sprague-Dawley rat at 5 mg/kg, po qd administered for 7 days measured at 4 hrs post dose on day 7 by HPLC/MS/MS method; type: ADME, organism-based
Outline: (§3)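 Male Sprague Dawley rats (n=3) were dosed orally by gavage at 5 mg/kg (1.0 mg/mL) once daily on Days 1–7, with a vehicle group run in parallel. Plasma was taken pre-dose on Days 1–6, then pre-dose and at 0.25–48 h on Day 7, and analysed by HPLC/MS/MS. Non-compartmental PK; terminal half-life needed at least three non-zero points after Tmax.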

[31] = Plasma concentration in Sprague-Dawley rat at 5 mg/kg, po qd administered for 7 days measured at 48 hrs post dose on day 7 by HPLC/MS/MS method; type: ADME, organism-based; outline: as §3
[32] = Plasma concentration in Sprague-Dawley rat at 5 mg/kg, po qd administered for 7 days measured on day 7 prior to administration of last dose by HPLC/MS/MS method; type: ADME, organism-based; outline: as §3
[33] = test system: Rattus norvegicus; assay: Cmax in Sprague-Dawley rat at 5 mg/kg, po measured on day 1 by HPLC/MS/MS method; type: ADME, organism-based; parameters: dose 5 mg/kg, route oral; conditions: in vivo; outline: as §2
[34] = test system: Rattus norvegicus; assay: Tmax in Sprague-Dawley rat at 5 mg/kg, po measured on day 1 by HPLC/MS/MS method; type: ADME, organism-based; conditions: in vivo; outline: as §2
[35] = test system: Rattus norvegicus; assay: Elimination half life in Sprague-Dawley rat at 5 mg/kg, po measured on day 1 by HPLC/MS/MS method; type: ADME, organism-based; conditions: in vivo; outline: as §2
[36] = test system: Rattus norvegicus; assay: AUClast in Sprague-Dawley rat at 5 mg/kg, po measured on day 1 by HPLC/MS/MS method; type: ADME, organism-based; parameters: dose 5 mg/kg, time 0 - last, route oral; conditions: in vivo; outline: as §2
[37] = test system: Rattus norvegicus; assay: Cmax in Sprague-Dawley rat at 5 mg/kg, po qd administered for 7 days measured on day 7 post last dose by HPLC/MS/MS method; type: ADME, organism-based; parameters: dose 5 mg/kg, route oral; conditions: in vivo, 168 h; outline: as §3
[38] = test system: Rattus norvegicus; assay: Tmax in Sprague-Dawley rat at 5 mg/kg, po qd administered for 7 days measured on day 7 post last dose by HPLC/MS/MS method; type: ADME, organism-based; conditions: in vivo, 168 h; outline: as §3
[39] = test system: Rattus norvegicus; assay: Elimination half life in Sprague-Dawley rat at 5 mg/kg, po qd administered for 7 days measured on day 7 post last dose by HPLC/MS/MS method; type: ADME, organism-based; conditions: in vivo, 168 h; outline: as §3
[40] = test system: Rattus norvegicus; assay: AUClast in Sprague-Dawley rat at 5 mg/kg, po qd administered for 7 days measured on day 7 post last dose by HPLC/MS/MS method; type: ADME, organism-based; parameters: dose 5 mg/kg, route oral, time 0 - last; conditions: in vivo, 168 h; outline: as §3
[41] = test system: Rattus norvegicus; assay: Decrease in RBP4 level in Sprague-Dawley rat plasma at 5 mg/kg, po relative to vehicle-treated control; type: functional; parameters: scale not given: the % may be the effect or the level left
Outline: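 Male Sprague-Dawley rats were dosed by oral gavage at 10 mL/kg, with 2% Tween 80 in 0.9% saline as vehicle, […]. A vehicle-dosed group served as control. Whole blood was clotted for 30 min at room temperature, then centrifuged at 2000g for 15 min at 4°C to give serum. Serum RBP4 was measured by dual ELISA.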

[42] = test system: Rattus norvegicus; assay: Decrease in RBP4 level in Sprague-Dawley rat plasma at 5 mg/kg, po qd administered for 7 days measured on day 7 post last dose relative to vehicle-treated control; type: functional; parameters: scale not given: the % may be the effect or the level left
Outline: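 Male Sprague Dawley rats received 5 mg/kg or vehicle by oral gavage once daily for 7 days, 3 per group. Whole blood clotted 30 min at room temperature, then was centrifuged at 2000g for 15 min at 4°C. Serum RBP4 was measured by dual ELISA kit per the manufacturer's instructions.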

Sequence of Cytochrome P450 3A4 (P08684 whole entry): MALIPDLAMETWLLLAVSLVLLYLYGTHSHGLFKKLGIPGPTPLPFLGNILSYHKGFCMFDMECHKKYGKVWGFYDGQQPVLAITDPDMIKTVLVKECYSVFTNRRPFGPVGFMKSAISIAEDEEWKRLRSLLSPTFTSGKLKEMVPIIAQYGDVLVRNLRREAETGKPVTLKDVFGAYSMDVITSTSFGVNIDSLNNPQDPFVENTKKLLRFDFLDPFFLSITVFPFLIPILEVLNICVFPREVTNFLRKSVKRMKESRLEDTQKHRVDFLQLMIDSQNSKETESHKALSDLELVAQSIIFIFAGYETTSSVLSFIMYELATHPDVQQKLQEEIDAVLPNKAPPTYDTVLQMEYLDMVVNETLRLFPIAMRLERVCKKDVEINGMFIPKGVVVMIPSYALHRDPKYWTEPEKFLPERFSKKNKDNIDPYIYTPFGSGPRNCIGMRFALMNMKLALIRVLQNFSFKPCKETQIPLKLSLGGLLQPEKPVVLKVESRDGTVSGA
Sequence of Cytochrome P450 2C9 (P11712 whole entry): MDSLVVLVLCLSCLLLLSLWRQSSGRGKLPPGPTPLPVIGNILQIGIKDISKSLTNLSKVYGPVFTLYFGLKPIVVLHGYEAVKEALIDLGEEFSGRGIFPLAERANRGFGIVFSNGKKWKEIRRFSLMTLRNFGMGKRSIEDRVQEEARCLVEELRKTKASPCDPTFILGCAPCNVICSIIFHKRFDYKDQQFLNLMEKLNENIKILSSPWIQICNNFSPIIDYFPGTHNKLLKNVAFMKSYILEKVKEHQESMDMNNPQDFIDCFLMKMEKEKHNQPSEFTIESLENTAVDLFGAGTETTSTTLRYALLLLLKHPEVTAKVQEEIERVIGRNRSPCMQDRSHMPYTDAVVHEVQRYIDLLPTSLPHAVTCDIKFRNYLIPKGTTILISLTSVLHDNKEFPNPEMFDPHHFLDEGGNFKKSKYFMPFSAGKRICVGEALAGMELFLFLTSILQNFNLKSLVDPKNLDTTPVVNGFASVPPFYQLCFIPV
Sequence of Cytochrome P450 2D6 (P10635 whole entry): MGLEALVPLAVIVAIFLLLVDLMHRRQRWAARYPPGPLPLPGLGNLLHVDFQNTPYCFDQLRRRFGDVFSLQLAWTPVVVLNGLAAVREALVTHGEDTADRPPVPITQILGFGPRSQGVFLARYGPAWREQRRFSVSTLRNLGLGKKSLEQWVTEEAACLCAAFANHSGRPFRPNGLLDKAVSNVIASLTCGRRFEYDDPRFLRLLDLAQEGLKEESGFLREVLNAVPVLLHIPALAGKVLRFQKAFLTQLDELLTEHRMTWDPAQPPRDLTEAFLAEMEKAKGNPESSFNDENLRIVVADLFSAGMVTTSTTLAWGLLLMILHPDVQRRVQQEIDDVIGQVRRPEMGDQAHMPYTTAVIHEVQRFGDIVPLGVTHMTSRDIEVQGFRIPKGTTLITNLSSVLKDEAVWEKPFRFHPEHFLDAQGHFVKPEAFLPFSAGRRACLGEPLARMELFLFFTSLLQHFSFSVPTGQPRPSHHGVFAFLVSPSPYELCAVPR
Sequence of Voltage-gated inwardly rectifying potassium channel KCNH2 (Q12809 whole entry): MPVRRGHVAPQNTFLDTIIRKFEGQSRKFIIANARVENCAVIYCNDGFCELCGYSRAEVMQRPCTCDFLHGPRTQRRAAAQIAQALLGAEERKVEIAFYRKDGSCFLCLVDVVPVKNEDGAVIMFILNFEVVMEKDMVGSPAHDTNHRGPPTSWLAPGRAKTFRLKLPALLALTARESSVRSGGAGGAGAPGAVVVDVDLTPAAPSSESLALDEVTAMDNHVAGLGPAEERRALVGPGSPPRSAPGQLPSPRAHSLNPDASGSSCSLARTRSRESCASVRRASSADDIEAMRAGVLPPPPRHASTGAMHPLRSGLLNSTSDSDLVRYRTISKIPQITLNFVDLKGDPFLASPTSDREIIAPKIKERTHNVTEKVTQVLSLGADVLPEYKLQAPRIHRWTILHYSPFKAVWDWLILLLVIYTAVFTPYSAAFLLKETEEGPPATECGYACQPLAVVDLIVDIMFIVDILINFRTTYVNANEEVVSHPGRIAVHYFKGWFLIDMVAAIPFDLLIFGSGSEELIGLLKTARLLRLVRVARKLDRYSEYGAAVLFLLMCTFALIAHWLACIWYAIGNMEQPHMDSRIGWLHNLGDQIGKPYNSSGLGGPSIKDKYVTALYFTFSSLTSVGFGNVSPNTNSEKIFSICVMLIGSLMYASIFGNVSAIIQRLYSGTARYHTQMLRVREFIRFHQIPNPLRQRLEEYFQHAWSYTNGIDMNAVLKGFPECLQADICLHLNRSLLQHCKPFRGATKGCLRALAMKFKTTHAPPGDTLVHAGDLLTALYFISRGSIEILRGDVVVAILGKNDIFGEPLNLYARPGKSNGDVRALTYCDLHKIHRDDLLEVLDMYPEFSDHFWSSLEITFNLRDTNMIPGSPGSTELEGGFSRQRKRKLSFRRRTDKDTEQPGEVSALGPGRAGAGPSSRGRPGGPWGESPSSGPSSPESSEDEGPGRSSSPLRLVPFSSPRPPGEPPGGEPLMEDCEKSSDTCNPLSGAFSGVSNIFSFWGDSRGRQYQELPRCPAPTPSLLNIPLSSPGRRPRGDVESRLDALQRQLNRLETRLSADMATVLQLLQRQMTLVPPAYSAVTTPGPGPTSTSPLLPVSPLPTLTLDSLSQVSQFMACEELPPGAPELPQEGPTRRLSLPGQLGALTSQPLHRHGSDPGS
Sequence of Cytochrome P450 2C19 (P33261 whole entry): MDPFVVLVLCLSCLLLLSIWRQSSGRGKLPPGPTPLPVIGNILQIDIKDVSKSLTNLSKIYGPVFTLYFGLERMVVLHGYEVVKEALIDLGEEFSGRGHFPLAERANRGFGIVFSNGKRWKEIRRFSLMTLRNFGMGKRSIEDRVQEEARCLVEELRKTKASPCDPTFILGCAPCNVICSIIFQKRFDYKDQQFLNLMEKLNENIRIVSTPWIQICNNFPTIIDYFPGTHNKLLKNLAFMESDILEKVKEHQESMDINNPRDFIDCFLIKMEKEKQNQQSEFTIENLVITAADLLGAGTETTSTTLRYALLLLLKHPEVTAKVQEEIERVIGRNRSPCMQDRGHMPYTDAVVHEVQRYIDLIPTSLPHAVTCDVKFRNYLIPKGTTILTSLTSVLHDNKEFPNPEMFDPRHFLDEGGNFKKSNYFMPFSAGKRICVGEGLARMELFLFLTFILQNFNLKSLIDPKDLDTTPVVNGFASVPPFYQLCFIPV

Cc1cc(C(=O)O)nc(N2C[C@H]3C[C@@H](c4ccccc4C(F)(F)F)C[C@H]3C2)n1
remaining at 0.5 h, 10 µM [1]: 94%
remaining at 0.5 h, 10 µM [2]: 93%
CLH [3]: < 0.7 microL/ml/min
CLH [4]: < 0.7 microL/ml/min
CLH [5]: < 0.7 microL/ml/min
CLH [6]: 0.7 microL/ml/min
IC50 [7]: > 34 µM
IC50 [8]: > 34 µM
IC50 [9]: > 34 µM
IC50 [10]: > 34 µM
IC50 [11]: > 30 µM
PPB [12]: 99.4%
Papp [13]: 74.7 ×10⁻⁶ cm/s
Papp [14]: 82.2 ×10⁻⁶ cm/s
Activity [15]: Not Active
Kinetic_solubility [16]: > 100 µM
C0 [17]: 58.6 µM
CL [18]: 5.06 mL/h/kg
betat1/2(app) [19]: 22 h
Vdss [20]: 0.156 L/kg
AUClast [21]: 795 µM·h
AUC [22]: 1017 µM·h
Cmax [23]: 62.2 µM
Tmax [24]: 2.67 h
betat1/2(app) [25]: 38.8 h
AUClast [26]: 2011 µM·h
AUC [27]: 3636 µM·h
F [28]: 143%
concentration at 48 h [29]: 20 µM
concentration at 4 h [30]: 179 µM
concentration at 48 h [31]: 97.1 µM
concentration at 168 h [32]: 148 µM
Cmax [33]: 66.5 µM
Tmax [34]: 2.75 h
beta t1/2 [35]: 31.9 h
AUClast [36]: 1695 µM·h
Cmax [37]: 183 µM
Tmax [38]: 2.17 h
beta t1/2 [39]: 49.4 h
AUClast [40]: 6380 ng·h/mL
Activity [41]: 85%
Activity [42]: 95%
